Most compounds without a hit are left out; they make up all but 2% or so of the library.
PglD DTNB – C. jejuni PglD acetyltransferase inhibitors, primary screen, biochemical, DTNB colorimetric, single point; 360,000 compounds, 0.098% hits; inhibition, % at 12.5 µM; purified PglD enzyme, DTNB colorimetric CoA detection; AID 602405, 2012; in the data active means inhibition above about 16%, passing the limit was not always enough
XiGFP reactiv – activators of inactive X chromosome reactivation, primary screen, imaging, XiGFP fibroblasts, GFP high-content imaging, set 2; activation, % at 7.58 µM; XiGFP mouse fibroblasts, % GFP-positive cells imaging, 3 d; cells co-treated with 5-aza-dC sensitizer; scaled so ellipticine positive control = 100%; 360,000 compounds, 0.055% hits;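 active means mean normalized replicate activation at least 10% and every replicate at or above 10%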
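System: 68-5-11 XiGFP fibroblast line; Timing: 3 days compound exposure; Compound dosing: one concentration, pinned; Benchmarks: positive control ellipticine, 6 µM final; Buffer or medium: DMEM containing 5-aza-dC.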
E-selectin induc – E-selectin induction in HUVECs, primary screen, imaging, HUVEC, immunofluorescence imaging, single point; 260,000 compounds, 0.37% hits; activation, % at 7.58 µM; P16581; normalized: neutral wells 0, TNF-alpha wells 100;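 active means mean E-selectin-positive cell signal at least 10% of the positive control, reached in at least 60% of replicates, without over 20% cell loss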
Target sequence (P16581 whole entry, looked up): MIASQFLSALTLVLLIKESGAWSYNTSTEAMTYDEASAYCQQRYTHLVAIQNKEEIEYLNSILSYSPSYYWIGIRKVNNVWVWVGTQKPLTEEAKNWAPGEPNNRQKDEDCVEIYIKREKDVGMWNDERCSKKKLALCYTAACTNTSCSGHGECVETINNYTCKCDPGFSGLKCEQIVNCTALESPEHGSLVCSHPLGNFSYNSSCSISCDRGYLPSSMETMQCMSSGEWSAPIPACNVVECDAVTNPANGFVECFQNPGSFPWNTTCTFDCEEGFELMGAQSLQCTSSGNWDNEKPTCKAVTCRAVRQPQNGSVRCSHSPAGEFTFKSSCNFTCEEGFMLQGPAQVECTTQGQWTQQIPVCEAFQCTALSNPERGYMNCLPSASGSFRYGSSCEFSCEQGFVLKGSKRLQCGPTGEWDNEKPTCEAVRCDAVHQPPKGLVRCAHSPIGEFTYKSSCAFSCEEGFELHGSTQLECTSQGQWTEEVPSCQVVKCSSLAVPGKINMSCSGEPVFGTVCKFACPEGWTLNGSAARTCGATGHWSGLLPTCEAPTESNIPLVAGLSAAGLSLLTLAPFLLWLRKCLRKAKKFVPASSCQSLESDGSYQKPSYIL
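Assay system: HUVEC, human umbilical vein endothelial cells / Amount: 3,000 HUVEC/well / Controls: TNF-alpha positive control, DMSO neutral control / Compound dosing: single concentration / Medium: EGM-2 over gelatin coat / Evaluation: percent E-selectin-positive cells / Signal: immunofluorescence imaging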
RAD54 branch – inhibitors of human RAD54 branch migration, primary screen, biochemical, fluorescence, single point; DNA repair and recombination protein RAD54-like (Homo sapiens), Q92698; RAD54 Holliday junction branch migration, FAM/BHQ fluorescence; inhibition, % at 10.4 µM; 360,000 compounds, 0.14% hits; AID 602329, 2012;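 active means mean normalized replicate activity at least 40 and at least half of replicates scoring 40 or more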;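 further: inhibitors cause a drop in the FAM fluorescence signal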
RAD52 anneal inh – RAD52 DNA annealing inhibitors, primary screen, biochemical, FRET, single point, set 2 | DNA repair protein RAD52 homolog (Homo sapiens), P43351 | recombinant RAD52 DNA annealing, FRET fluorescence | inhibition, % at 18.7 µM | 360,000 compounds, 0.46% hits | AID 651710, 2012;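 active means every replicate showing at least 50% inhibition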
Ecoli rRNA inh – reduced GFP signal of wild-type E. coli, primary screen, bacterial rRNA inhibitor project, GFP/RFP fluorescence, OD600, single point; GFP signal change (wild-type ribosome), % (test concentration not listed); E. coli WT GFP vs humanized-ribosome RFP mutants, 24 h; hits give low values; DMSO median 0, no signal -100; 350,000 compounds, 1.6% hits;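 active means significant combined selectivity score with lowered wild-type GFP, culture density cut under 30%, mutant RFP and density less affected; inactive means any of these conditions unmet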
Of the large screens only hits and unclear results are named; the others gave an inactive call.

C[C@H]1CN([C@@H](C)CO)C(=O)c2cc(NC(=O)Cn3cnnn3)ccc2O[C@@H]1CN(C)Cc1ccc(Oc2ccccc2)cc1	E-selectin induc 48
O=C(Nc1ccc(S(=O)(=O)Nc2nccs2)cc1)c1cnc(Cl)c(Cl)c1	Ecoli rRNA inh -29 (no result: PglD DTNB, RAD54 branch)
CN1CCC(=C2c3ccccc3C=Cc3ccccc32)CC1	none
Cc1cc(C(=O)Nc2cccc3c2O[C@H](CN(C)CC2CC2)[C@H](C)CN([C@H](C)CO)C3=O)n(C)n1	none
C[C@@H]1CN([C@H](C)CO)C(=O)c2cccc(NS(=O)(=O)c3cn(C)cn3)c2O[C@H]1CN(C)Cc1ccc2c(c1)OCO2	none (no result: E-selectin induc)
CC(C)=NNc1nc(-c2ccc([N+](=O)[O-])cc2)cs1	Ecoli rRNA inh -34.5 (no result: PglD DTNB, RAD54 branch)
COc1ccc(NC(=O)N(C)C[C@@H]2Oc3ccc(NS(=O)(=O)c4ccccc4)cc3CC(=O)N([C@@H](C)CO)C[C@@H]2C)cc1	none (no result: PglD DTNB, RAD54 branch)
C[C@@H]1CN([C@H](C)CO)C(=O)c2cc(NC(=O)Nc3ccc4c(c3)OCO4)ccc2O[C@H]1CN(C)S(=O)(=O)c1ccc(F)cc1	E-selectin induc 51
CO[C@@H]1CN(C)C(=O)c2ccc(NC(=O)C3CC3)cc2OC[C@@H](C)N(C(=O)c2cnccn2)C[C@@H]1C	none (no result: PglD DTNB, RAD54 branch)
CC(C)c1ccc2oc(=O)cc(CN3CCCCC3)c2c1	Ecoli rRNA inh -21 (no result: E-selectin induc)
Cc1ccc(NC(=S)NC2CCSc3ccccc32)cc1 (stereo unspecified)	Ecoli rRNA inh -44.3
C[C@@H]1CN([C@@H](C)CO)C(=O)c2cccc(NS(=O)(=O)c3cn(C)cn3)c2O[C@H]1CN(C)C(=O)Nc1ccc2c(c1)OCO2	E-selectin induc 283.4
CN1c2ccc(-c3ccc(C#N)cc3)cc2[C@@H]2[C@@H](CCN2C(=O)CN2CCOCC2)[C@@H]1CO	none (no result: RAD52 anneal inh)
Cc1nc(C(=O)NNC(=O)c2ccc(Cl)cc2)c(C(F)(F)F)o1	Ecoli rRNA inh -29.8
COC(=O)c1ccc(NC(=S)NN2CCCCC2c2cccnc2)cc1 (stereo unspecified)	Ecoli rRNA inh -27.1
COc1ccc2c3c(n(C)c2c1)[C@H](CO)NCC31CCN(Cc2ccc(-c3ccccn3)cc2)CC1	RAD52 anneal inh 82 (no result: PglD DTNB, RAD54 branch)
CN(C1CCCCC1)S(=O)(=O)c1cn(C)c(=O)n(C)c1=O	E-selectin induc 29
COc1ccc(OCC(O)CN(CC(O)COc2ccc(OC)cc2)c2cccc(O)c2)cc1 (stereo unspecified)	Ecoli rRNA inh -30.1 (no result: E-selectin induc)
CCN(CC)S(=O)(=O)c1cc(NC(=O)Cn2ncc(Cl)c(Cl)c2=O)ccc1C	Ecoli rRNA inh -26.4 (no result: PglD DTNB, RAD54 branch)
COc1ccc(-c2nn(-c3ccccc3)cc2/C=N/O)cc1	Ecoli rRNA inh -38.3
N#C[C@@H]1[C@H](c2ccc(C#CC3CCCC3)cc2)[C@H](CO)N1S(=O)(=O)c1ccccc1	none
Cc1noc(C)c1NC(=O)Nc1cccc2c1O[C@@H](CN(C)S(C)(=O)=O)[C@@H](C)CN([C@@H](C)CO)C2=O	none (no result: PglD DTNB, RAD54 branch)
COc1ccc2c3c(n(C)c2c1)[C@@H](CO)NCC31CCN(Cc2ccc(Cl)cc2)CC1	none (no result: PglD DTNB, E-selectin induc, RAD54 branch, RAD52 anneal inh)
CN(C)CC#Cc1ccc([C@H]2[C@H](CO)N3CCCCN(CC4CCOCC4)C[C@@H]23)cc1	RAD52 anneal inh 54
CN(/N=C/c1cc(Cl)ccc1O)C1=NS(=O)(=O)c2ccccc21	Ecoli rRNA inh -21
C[C@H]1CN([C@@H](C)CO)S(=O)(=O)c2ccc(C3=CCCC3)cc2O[C@@H]1CN(C)Cc1ccncc1	none
COc1ccc(S(=O)(=O)Nc2cccc3c2O[C@H](CN(C)C(=O)Nc2cccc4ccccc24)[C@@H](C)CN([C@@H](C)CO)C3=O)cc1	none (no result: PglD DTNB, RAD54 branch, RAD52 anneal inh)
CN(c1ccc(OCC(=O)Nc2ccc3[nH]c(=O)[nH]c3c2)cc1)S(=O)(=O)c1ccc(Cl)cc1	none (no result: XiGFP reactiv, E-selectin induc, RAD52 anneal inh, Ecoli rRNA inh)
C=C(C)C(=O)Nc1cccc(C2=NOC3(C2)C[C@@H](C(N)=O)N(C(=O)C(=C)C)C3)c1 (stereo partly specified)	none (no result: E-selectin induc)
Cc1ccc(C)c(NC(=O)CSc2c(C)n[nH]c2C)c1	Ecoli rRNA inh -55
CCCNC(=O)C[C@@H]1C[C@@H]2c3cc(NC(=O)c4ccc5c(c4)OCO5)ccc3O[C@@H]2[C@H](CO)O1	none (no result: RAD52 anneal inh)
CCOc1ccc(S(=O)(=O)N(C)c2ccc(OCC(=O)Nc3ccc4[nH]c(=O)[nH]c4c3)cc2)cc1	Ecoli rRNA inh -31.6 (no result: XiGFP reactiv, E-selectin induc)
